Source: ChEMBL document CHEMBL5338714, “Design, synthesis and biological evaluation of biphenyl-benzamides as potent FtsZ inhibitors” (Eur J Med Chem, 2022)
≈ marks a conversion by molar mass, not a printed value.

Legend:
Staphylococcus aureus [1] = assay: Antibacterial activity against Staphylococcus aureus ATCC25923 assessed as bacterial growth inhibition incubated for 18 hrs by CLSI based broth microdilution method; assay type: functional
Summary of the method: (§1)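 CLSI broth microdilution. Log-phase bacteria in Mueller Hinton broth added to 2-fold serial dilutions spanning 128 to 0.25 or 2 to 0.004 µg/mL. Incubated aerobically for 18 h at 37 °C, then OD600 read. MIC is the lowest concentration giving ≥90% growth inhibition; three independent assays.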

Bacillus subtilis [2] = assay: Antibacterial activity against Bacillus subtilis ATCC9372 assessed as bacterial growth inhibition incubated for 18 hrs by CLSI based broth microdilution method; assay type: functional; summary of the method: as §1
Staphylococcus aureus [3] = assay: Antibacterial activity against Staphylococcus aureus ATCC29213 assessed as bacterial growth inhibition incubated for 18 hrs by CLSI based broth microdilution method; assay type: functional; summary of the method: as §1
Bacillus subtilis [4] = assay: Antibacterial activity against Bacillus subtilis MG27 assessed as bacterial growth inhibition incubated for 18 hrs by CLSI based broth microdilution method; assay type: functional; summary of the method: as §1
[5] = Cytotoxicity against African green monkey Vero cells assessed as reduction in cell viability incubated for 72 hrs by alamar blue staining based assay; assay type: toxicity; details: chlorocebus sabaeus
Summary of the method: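 Vero cells seeded at about 2 × 10^3 per well, 37 °C, 5% CO2. Compound added after 24 h and incubated 72 h. AlamarBlue (1:10 v/v) then added for 3 h in the dark, read at Ex/Em 560/590 nm. CC50 is the lowest concentration causing 50% loss of viability.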

[6] = Selectivity index, ratio of CC50 for African green monkey Vero cells to MIC for Bacillus subtilis ATCC9372; assay type: toxicity, cell-based; details: read-out: Selectivity Index
Summary of the method: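 CC50 in Vero cells (72 h Alamar blue) divided by broth microdilution MIC against B. subtilis ATCC9372.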

Bacillus subtilis [7] = assay: Antibacterial activity against Bacillus subtilis BS01 assessed as bacterial growth inhibition incubated for 18 hrs by CLSI based broth microdilution method; assay type: functional; summary of the method: as §1
Bacillus subtilis [8] = assay: Antibacterial activity against Bacillus subtilis 618 assessed as bacterial growth inhibition incubated for 18 hrs by CLSI based broth microdilution method; assay type: functional; summary of the method: as §1
Bacillus subtilis [9] = assay: Bactericidal activity against Bacillus subtilis ATCC9372 incubated for 24 hrs by broth microdilution method; assay type: functional
Summary of the method: (§2)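 MBC from the broth microdilution plates (MHB, 2-fold dilutions). After 24 h, 5 µL aliquots from clear wells were plated on LB agar and incubated aerobically 24 h at 37 °C, then colonies counted. MBC = lowest concentration with no colonies.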

Klebsiella pneumoniae = assay: Antibacterial activity against Klebsiella pneumoniae 14578 assessed as bacterial growth inhibition incubated for 18 hrs by CLSI based broth microdilution method; assay type: functional
Summary of the method: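 Broth microdilution to CLSI guidelines. Log-phase bacteria grown in Mueller Hinton broth, diluted, then exposed to 2-fold serial dilutions of compound (128 to 0.25 µg/mL or 2 to 0.004 µg/mL). Incubated aerobically 18 h at 37 °C. Growth read as OD600. MIC = lowest concentration giving ≥90% growth inhibition. Three independent assays.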

Staphylococcus aureus [10] = assay: Bactericidal activity against Staphylococcus aureus ATCC25923 incubated for 24 hrs by broth microdilution method; assay type: functional; summary of the method: as §2

Compound	MIC (Staphylococcus aureus [1]) [µg/mL]	MIC (Bacillus subtilis [2]) [µg/mL]	MIC (Staphylococcus aureus [3]) [µg/mL]	further results
CCCc1ccc(-c2cccc(COc3ccc(F)c(C(N)=O)c3F)c2)cc1	1 (≈ 2.62 µM)	0.125 (≈ 0.328 µM)	1 (≈ 2.62 µM)	–
NC(=O)c1c(F)ccc(OCc2cccc(-c3ccc(F)cc3)c2)c1F	1 (≈ 2.8 µM)	0.125 (≈ 0.35 µM)	2 (≈ 5.6 µM)	–
CCCCCc1ccc(-c2cccc(COc3ccc(F)c(C(N)=O)c3F)c2)cc1	> 128	0.125 (≈ 0.305 µM)	> 128	–
N#Cc1ccc(-c2cccc(COc3ccc(F)c(C(N)=O)c3F)c2)cc1	> 128	> 128	> 128	–
CCCCc1ccc(-c2cccc(COc3ccc(F)c(C(N)=O)c3F)c2)cc1	0.5 (≈ 1.26 µM)	0.125 (≈ 0.316 µM)	1 (≈ 2.53 µM)	–
CN[C@H](CC(C)C)C(=O)N[C@H]1C(=O)N[C@@H](CC(N)=O)C(=O)N[C@H]2C(=O)N[C@H]3C(=O)N[C@H](C(=O)N[C@H](C(=O)O)c4cc(O)cc(O)c4-c4cc3ccc4O)[C@H](O)c3ccc(c(Cl)c3)Oc3cc2cc(c3O[C@@H]2O[C@H](CO)[C@@H](O)[C@H](O)[C@H]2O[C@H]2C[C@](C)(N)[C@H](O)[C@H](C)O2)Oc2ccc(cc2Cl)[C@H]1O [VANCOMYCIN]	–	1 (≈ 0.69 µM)	–	MBC (Bacillus subtilis [9]): 1 µg/mL (≈ 0.69 µM); MIC (Klebsiella pneumoniae): > 128 µg/mL; MBC (Staphylococcus aureus [10]): 0.5 µg/mL (≈ 0.345 µM)
COc1cc(C(F)(F)F)ccc1-c1cccc(COc2ccc(F)c(C(N)=O)c2F)c1	1 (≈ 2.29 µM)	0.063 (≈ 0.144 µM)	1 (≈ 2.29 µM)	–
NC(=O)c1c(F)ccc(OCc2cccc(-c3ccc(C(F)(F)F)cc3C(F)(F)F)c2)c1F	0.5 (≈ 1.05 µM)	0.125 (≈ 0.263 µM)	0.5 (≈ 1.05 µM)	–

The next lines start with results.

MIC (Staphylococcus aureus [1]) [µg/mL]	MIC (Bacillus subtilis [2]) [µg/mL]	MIC (Staphylococcus aureus [3]) [µg/mL]	Compound	further results
0.25 (≈ 0.593 µM)	0.031 (≈ 0.0736 µM)	0.25 (≈ 0.593 µM)	Cc1cc(C(F)(F)F)ccc1-c1cccc(COc2ccc(F)c(C(N)=O)c2F)c1	MIC (Bacillus subtilis [4]): 0.063 µg/mL (≈ 0.15 µM); CC50 at 72 h [5]: > 20 µg/mL; selectivity ratio [6]: > 1250; MIC (Bacillus subtilis [7]): 0.016 µg/mL (≈ 0.038 µM); MIC (Bacillus subtilis [8]): 0.031 µg/mL (≈ 0.0736 µM)
1 (≈ 2.39 µM)	0.125 (≈ 0.299 µM)	1 (≈ 2.39 µM)	Cc1cc(Cl)ccc1-c1cccc(C(CO)Oc2ccc(F)c(C(N)=O)c2F)c1 (stereo not given)	–
0.5 (≈ 1.13 µM)	0.125 (≈ 0.283 µM)	0.5 (≈ 1.13 µM)	NC(=O)c1c(F)ccc(OCc2cccc(-c3ccc(Cl)cc3C(F)(F)F)c2)c1F	–
> 128	0.5 (≈ 1.31 µM)	> 128	CC(C)c1ccc(-c2cccc(COc3ccc(F)c(C(N)=O)c3F)c2)cc1	–
0.5 (≈ 1.28 µM)	0.016 (≈ 0.0408 µM)	0.5 (≈ 1.28 µM)	NC(=O)c1c(F)ccc(OCc2cccc(-c3ccc(Cl)cc3F)c2)c1F	MIC (Bacillus subtilis [4]): 0.031 µg/mL (≈ 0.0791 µM); MIC (Bacillus subtilis [7]): 0.016 µg/mL (≈ 0.0408 µM); MIC (Bacillus subtilis [8]): 0.016 µg/mL (≈ 0.0408 µM)
> 128	> 128	> 128	NC(=O)c1cc(C(F)(F)F)ccc1-c1cccc(COc2ccc(F)c(C(N)=O)c2F)c1	–
1 (≈ 2.83 µM)	0.25 (≈ 0.707 µM)	1 (≈ 2.83 µM)	Cc1ccccc1-c1cccc(COc2ccc(F)c(C(N)=O)c2F)c1	–
0.25 (≈ 0.669 µM)	0.063 (≈ 0.169 µM)	0.25 (≈ 0.669 µM)	NC(=O)c1c(F)ccc(OCc2cccc(-c3ccc(Cl)cc3)c2)c1F	–
0.5 (≈ 1.41 µM)	0.125 (≈ 0.354 µM)	0.5 (≈ 1.41 µM)	Cc1ccc(-c2cccc(COc3ccc(F)c(C(N)=O)c3F)c2)cc1	–
